Assay results from ChEMBL document CHEMBL1157620, “1-(Aryl)-6-[alkoxyalkyl]-3-azabicyclo[3.1.0]hexanes and 6-(aryl)-6-[alkoxyalkyl]-3-azabicyclo[3.1.0]hexanes: a new series of potent and selective triple reuptake inhibitors” (J Med Chem, 2010).
Activity calls are given as the source filed them. No cut-off for these calls is given here.

Columns and labels:
[1] = target: T1, Sodium-dependent dopamine transporter (Homo sapiens, UniProt Q01959); test: Displacement of [3H]WIN-35428 from human recombinant DAT expressed in BacMam virus-transduced cells by scintillation proximity assay; format: cell-based
[2] = target: T2, Sodium-dependent noradrenaline transporter (Homo sapiens, UniProt P23975); test: Displacement of [3H]nisoxetine from human recombinant NET expressed in BacMam virus-transduced cells by scintillation proximity assay; format: cell-based
Outline: (§1)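 BacMam-transduced membranes in SPA format. SERT: 1 mg/mL beads, 6 μg/mL membranes, 3 nM [3H]citalopram. NET: 2 mg/mL beads, 40 μg/mL membranes, 10 nM [3H]nisoxetine. Incubated overnight at room temperature; pKi from pIC50 by Cheng-Prusoff.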

[3] = target: T3, Sodium-dependent serotonin transporter (Homo sapiens, UniProt P31645); test: Displacement of [3H]citalopram from human recombinant SERT expressed in BacMam virus-transduced cells by scintillation proximity assay; format: cell-based; outline: as §1
[4] = Blood clearance in rat; format: ADME, organism-based
[5] = Half life in rat; format: ADME, organism-based; settings: in vivo
[6] = Volume of distribution in rat; format: ADME, organism-based; settings: in vivo
[7] = Bioavailability in rat; format: ADME, organism-based; settings: in vivo
Brain = test: (§2) Fraction unbound in rat brain; format: ADME, tissue-based
Homo sapiens = organism: Homo sapiens; test: Selectivity for human recombinant SERT over human recombinant DAT
Rattus norvegicus [8] = test: Increase in extracellular serotonin level in frontal cortex of free moving CD rat at 1 mg/kg, ip after 3 hrs by microdialysis; format: functional, organism-based; design: dose 1 mg/kg
Outline: (§3)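 Male CD rats, 280-310 g, with microdialysis probe in left medial prefrontal cortex, freely moving, locomotion recorded at the same time. Dosed ip at 0.1, 0.3 or 1 mg/kg. Dialysate collected every 20 min after 2 h of perfusion, for 3 h post dose. NA, DA and 5-HT by HPLC with electrochemical detection; two-way repeated-measures ANOVA.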

Rattus norvegicus [9] = test: Increase in extracellular norepinephrine level in frontal cortex of free moving CD rat at 1 mg/kg, ip after 3 hrs by microdialysis; format: functional, organism-based; design: dose 1 mg/kg; outline: as §3
Rattus norvegicus [10] = test: Increase in extracellular dopamine level in frontal cortex of free moving CD rat at 1 mg/kg, ip after 3 hrs by microdialysis; format: functional, organism-based; design: dose 1 mg/kg; outline: as §3
Rattus norvegicus [11] = test: Enhancement of locomotor activity of CD rat at 1 mg/kg, ip; format: functional, organism-based; design: dose 1 mg/kg; outline: as §3
Mus musculus [12] = test: Potentiation of 5-hydroxytryptophan-induced stereotpic behavior in po dosed CD1 mouse administered 120 mins before 5HTP challenge measured for 30 mins; format: functional, organism-based
Outline: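 CD-1 mice dosed orally 120 min before 5-HTP (100 mg/kg ip). Videotaped for 30 min and scored for hyperlocomotion, hind-limb abduction, flat body posture, head twitches/tremor and body tremor.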

Mus musculus [13] = test: Increase in spontaneous locomotor activity in CD1 mouse at 3 mg/kg, po administered 120 mins before test measured for 30 mins; format: functional, organism-based; design: dose 3 mg/kg
Outline: (§4)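 CD-1 mice dosed orally at 3, 10 or 30 mg/kg, 120 min before test. Total distance travelled recorded over 30 min in infrared activity boxes.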

Mus musculus [14] = test: Increase in spontaneous locomotor activity in CD1 mouse at 10 mg/kg, po administered 120 mins before test measured for 30 mins; format: functional, organism-based; design: dose 10 mg/kg; outline: as §4
Mus musculus [15] = test: Increase in spontaneous locomotor activity in CD1 mouse at 30 mg/kg, po administered 120 mins before test measured for 30 mins; format: functional, organism-based; design: dose 30 mg/kg; outline: as §4
Mus musculus [16] = test: Antidepressant-like activity in CD1 mouse assessed as reduction in immobility time at 3 mg/kg, po administered 120 mins before test by forced swimming test; format: functional, organism-based; design: dose 3 mg/kg
Outline: (§5)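 Naive male CD-1 mice, 25-30 g, dosed orally 120 min before the swim test. Immobility (floating upright, only small movements to keep the head above water) was scored over the last 4 min of a 6 min session by an observer blind to treatment, from video.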

Mus musculus [17] = test: Antidepressant-like activity in CD1 mouse assessed as reduction in immobility time at 10 mg/kg, po administered 120 mins before test by forced swimming test; format: functional, organism-based; design: dose 10 mg/kg; outline: as §5
Mus musculus [18] = test: Potentiation of 5-hydroxytryptophan-induced stereotpic behavior in CD1 mouse at 10 mg/kg, po administered 120 mins before 5HTP challenge measured for 30 mins; format: functional, organism-based; design: dose 10 mg/kg
Outline: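 Naive male CD-1 mice (25-30 g) were dosed orally 120 min before an ip injection of 5-HTP (100 mg/kg). Each mouse was then placed alone in a perspex box and videotaped. For the next 30 min, observers scored aimless hyperlocomotor activity, hind-limb abduction, flat body posture, head twitches/tremor and body tremor.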

[19] = target: T3, Sodium-dependent serotonin transporter; test: Inhibition of [3H]serotonin reuptake at human SERT expressed in LLCPK cells by scintillation proximity assay; format: cell-based
Outline: (§6)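 Uptake-SPA on stably transfected LLCPK cells in HEPES buffer, pH 7.4. SERT: 25000 cells/well, 1.5 mg/mL beads, 35 nM [3H]serotonin. NET: 50000 cells/well, 1.5 mg/mL beads, 45 nM [3H]noradrenalin. DAT: 75000 cells/well, 2 mg/mL beads, 75 nM [3H]dopamine. Concentrations are those of the substrate addition. 1 h at room temperature; 4-parameter fit.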

[20] = target: T2, Sodium-dependent noradrenaline transporter; test: Inhibition of [3H]noradrenalin reuptake at human NET expressed in LLCPK cells by scintillation proximity assay; format: cell-based; outline: as §6
[21] = target: T1, Sodium-dependent dopamine transporter; test: Inhibition of [3H]dopamine reuptake at human DAT expressed in LLCPK cells by scintillation proximity assay; format: cell-based; outline: as §6
[22] = target: T3, Sodium-dependent serotonin transporter; test: Displacement of [3H]citalopram from human recombinant SERT expressed in LLCPK cells by liquid scintillation counting; format: cell-based
Outline: (§7)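 Filtration binding on stably transfected LLCPK cell membranes, 2 h at room temperature. SERT: 0.25 nM [3H]citalopram, about 2.5 μg protein/well, NSB with 10 μM fluoxetine. NET: 1.5 nM [3H]nisoxetine, 4.8 μg/well, NSB with 10 μM desipramine. DAT: 10 nM [3H]WIN-35,428, 9.6 μg/well, NSB with 10 μM GBR-12909. Filter-bound radioactivity counted; 4-parameter fit, pKi by Cheng-Prusoff.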

[23] = target: T2, Sodium-dependent noradrenaline transporter; test: Displacement of [N-methyl-3H]nisoxetine from human recombinant NET expressed in LLCPK cells by liquid scintillation counting; format: cell-based; outline: as §7
[24] = target: T1, Sodium-dependent dopamine transporter; test: Displacement of [N-methyl-3H]WIN-35428 from human recombinant DAT expressed in LLCPK cells by liquid scintillation counting; format: cell-based; outline: as §7
[25] = target: Sodium-dependent serotonin transporter (Rattus norvegicus, UniProt P31652); test: Displacement of [3H]citalopram from rat cortex SERT by filtration binding assay
Outline: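 Native brain tissue filtration binding, run as for the recombinant transporters. SERT on rat or mouse cortex (20 and 7 μg protein/well respectively). NET on rat hippocampus (40 μg/well). DAT on rat striatum (20 μg/well).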

Cytochrome P450 1A2 = target: T4, Cytochrome P450 1A2 (Homo sapiens, UniProt P05177); test: Inhibition of human CYP1A2 by fluorescence assay; format: ADME
T4 sequence (P05177 whole entry): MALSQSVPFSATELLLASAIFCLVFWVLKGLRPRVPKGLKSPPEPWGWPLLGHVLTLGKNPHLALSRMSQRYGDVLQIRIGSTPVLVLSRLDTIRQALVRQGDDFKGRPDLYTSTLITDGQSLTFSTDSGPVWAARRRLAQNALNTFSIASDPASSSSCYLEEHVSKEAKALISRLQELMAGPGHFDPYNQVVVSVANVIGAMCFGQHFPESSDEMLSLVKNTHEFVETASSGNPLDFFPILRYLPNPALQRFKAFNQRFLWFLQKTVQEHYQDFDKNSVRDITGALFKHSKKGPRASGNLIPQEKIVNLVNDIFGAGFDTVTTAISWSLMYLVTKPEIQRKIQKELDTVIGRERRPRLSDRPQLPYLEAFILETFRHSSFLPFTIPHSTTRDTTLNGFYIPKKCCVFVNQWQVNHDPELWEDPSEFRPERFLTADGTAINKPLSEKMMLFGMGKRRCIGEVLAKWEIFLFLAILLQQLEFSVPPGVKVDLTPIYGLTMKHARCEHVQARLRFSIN
Outline: (§8)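 Recombinant human P450 bactosomes (0.1 mg/mL) in 50 mM phosphate, pH 7.4. Test compound at 0.1-10 μM, preincubated 10 min at 37 °C with fluorogenic substrate: ethoxyresorufin 0.5 μM (1A2), FCA 50 μM (2C9), BMC 10 μM (2C19), MMC 10 μM (2D6).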

Cytochrome P450 2C9 = Cytochrome P450 2C9 (Homo sapiens, UniProt P11712); test: Inhibition of human CYP2C9 by fluorescence assay; format: ADME; outline: as §8
Cytochrome P450 2C19 = Cytochrome P450 2C19 (Homo sapiens, UniProt P33261); test: Inhibition of human CYP2C19 by fluorescence assay; format: ADME; outline: as §8
Cytochrome P450 2D6 = Cytochrome P450 2D6 (Homo sapiens, UniProt P10635); test: Inhibition of human […] by fluorescence assay; format: ADME; outline: as §8
Cytochrome P450 3A4 = Cytochrome P450 3A4 (Homo sapiens, UniProt P08684); test: Inhibition of human CYP3A4 by fluorescence assay
Liver microsomes [26] = test: Intrinsic clearance in human liver microsomes assessed per gram of protein at 0.5 uM after 30 mins by HPLC-MS/MS analysis; format: ADME, Microsome; settings: microsomes, 0.5 h, 0.5 µM
Outline: (§9)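 Compound at 0.5 μM with rat or human liver microsomes (0.5 mg protein/mL), 50 mM phosphate, pH 7.4, 37 °C, started with NADPH. Sampled at 0-30 min, acetonitrile quench, HPLC-MS/MS. CLi from first-order elimination constant, scaled assuming 52.5 mg microsomal protein/g.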

Liver microsomes [27] = test: Intrinsic clearance in rat liver microsomes assessed per gram of protein at 0.5 uM after 30 mins by HPLC-MS/MS analysis; format: ADME, Microsome; settings: microsomes, 0.5 h, 0.5 µM; outline: as §9
[28] = Ratio of drug level in brain to blood in rat; format: ADME, tissue-based; settings: read-out: BBR
[29] = as §2; format: ADME, tissue-based; settings: brain

T2 sequence (P23975 whole entry): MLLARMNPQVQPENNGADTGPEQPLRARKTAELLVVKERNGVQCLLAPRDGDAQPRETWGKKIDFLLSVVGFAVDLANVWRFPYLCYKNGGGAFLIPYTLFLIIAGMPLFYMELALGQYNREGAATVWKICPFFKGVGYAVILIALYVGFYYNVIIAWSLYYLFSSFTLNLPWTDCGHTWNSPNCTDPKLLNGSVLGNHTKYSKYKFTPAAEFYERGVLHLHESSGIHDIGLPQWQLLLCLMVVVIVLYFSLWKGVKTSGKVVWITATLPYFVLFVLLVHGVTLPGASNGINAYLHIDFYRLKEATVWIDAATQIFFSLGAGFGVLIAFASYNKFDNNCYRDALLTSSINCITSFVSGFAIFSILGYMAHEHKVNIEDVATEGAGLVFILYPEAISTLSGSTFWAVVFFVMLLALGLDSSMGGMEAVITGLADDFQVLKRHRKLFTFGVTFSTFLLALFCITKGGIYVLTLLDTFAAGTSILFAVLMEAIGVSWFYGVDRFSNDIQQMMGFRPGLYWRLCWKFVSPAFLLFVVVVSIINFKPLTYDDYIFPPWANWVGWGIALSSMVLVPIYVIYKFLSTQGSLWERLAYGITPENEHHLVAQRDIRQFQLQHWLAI
T3 sequence (P31645 whole entry): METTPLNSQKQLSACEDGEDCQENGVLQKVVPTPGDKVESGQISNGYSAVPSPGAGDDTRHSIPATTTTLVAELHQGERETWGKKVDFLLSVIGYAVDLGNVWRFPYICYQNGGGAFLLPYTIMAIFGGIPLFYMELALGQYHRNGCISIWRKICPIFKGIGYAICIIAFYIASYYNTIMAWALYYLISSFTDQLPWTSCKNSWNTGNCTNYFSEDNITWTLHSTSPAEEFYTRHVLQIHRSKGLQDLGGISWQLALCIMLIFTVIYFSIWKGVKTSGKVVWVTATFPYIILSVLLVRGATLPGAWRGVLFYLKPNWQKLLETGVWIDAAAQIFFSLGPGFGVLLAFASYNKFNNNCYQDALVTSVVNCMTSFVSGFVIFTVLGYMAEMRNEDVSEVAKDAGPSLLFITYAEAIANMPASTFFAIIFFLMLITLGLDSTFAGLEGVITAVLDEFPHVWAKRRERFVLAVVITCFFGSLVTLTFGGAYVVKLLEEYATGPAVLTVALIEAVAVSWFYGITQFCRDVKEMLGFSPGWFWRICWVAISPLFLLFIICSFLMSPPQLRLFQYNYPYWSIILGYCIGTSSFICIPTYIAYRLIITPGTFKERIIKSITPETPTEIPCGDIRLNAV
T1 sequence (Q01959 whole entry): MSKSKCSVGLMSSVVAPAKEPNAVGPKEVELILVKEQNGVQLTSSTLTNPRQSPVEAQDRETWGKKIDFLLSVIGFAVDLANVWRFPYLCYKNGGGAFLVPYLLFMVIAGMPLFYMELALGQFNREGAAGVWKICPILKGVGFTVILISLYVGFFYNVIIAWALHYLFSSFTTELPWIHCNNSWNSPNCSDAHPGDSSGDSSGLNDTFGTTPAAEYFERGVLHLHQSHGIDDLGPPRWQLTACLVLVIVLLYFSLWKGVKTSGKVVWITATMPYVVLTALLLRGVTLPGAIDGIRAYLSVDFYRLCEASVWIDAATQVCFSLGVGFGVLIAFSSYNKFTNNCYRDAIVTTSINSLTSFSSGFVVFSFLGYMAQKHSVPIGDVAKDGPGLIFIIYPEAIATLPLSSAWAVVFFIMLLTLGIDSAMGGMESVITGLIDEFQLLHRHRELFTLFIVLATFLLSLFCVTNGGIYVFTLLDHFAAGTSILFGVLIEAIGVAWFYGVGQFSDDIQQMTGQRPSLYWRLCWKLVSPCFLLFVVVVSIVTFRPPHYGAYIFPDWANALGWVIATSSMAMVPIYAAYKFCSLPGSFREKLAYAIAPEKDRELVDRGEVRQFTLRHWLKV
Chain of Sodium-dependent serotonin transporter (Rattus norvegicus, UniProt P31652) (P31652 whole entry): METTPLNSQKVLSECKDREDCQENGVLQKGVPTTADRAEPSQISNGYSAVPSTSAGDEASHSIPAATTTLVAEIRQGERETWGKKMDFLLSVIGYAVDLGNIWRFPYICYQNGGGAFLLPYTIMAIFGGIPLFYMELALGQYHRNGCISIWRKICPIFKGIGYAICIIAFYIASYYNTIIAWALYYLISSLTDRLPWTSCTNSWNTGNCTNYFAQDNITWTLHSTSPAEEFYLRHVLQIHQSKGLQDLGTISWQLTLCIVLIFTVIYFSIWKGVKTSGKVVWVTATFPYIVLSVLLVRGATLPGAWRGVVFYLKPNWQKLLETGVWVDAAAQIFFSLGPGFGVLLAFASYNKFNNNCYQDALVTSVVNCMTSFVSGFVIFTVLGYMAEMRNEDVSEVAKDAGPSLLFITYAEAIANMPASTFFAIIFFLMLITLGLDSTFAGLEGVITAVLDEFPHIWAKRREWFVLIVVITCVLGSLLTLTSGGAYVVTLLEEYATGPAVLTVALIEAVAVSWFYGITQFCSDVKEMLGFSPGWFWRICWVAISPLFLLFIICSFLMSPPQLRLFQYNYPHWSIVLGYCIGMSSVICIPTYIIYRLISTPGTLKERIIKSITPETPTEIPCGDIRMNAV
Chain of Cytochrome P450 2D6 (P10635 whole entry): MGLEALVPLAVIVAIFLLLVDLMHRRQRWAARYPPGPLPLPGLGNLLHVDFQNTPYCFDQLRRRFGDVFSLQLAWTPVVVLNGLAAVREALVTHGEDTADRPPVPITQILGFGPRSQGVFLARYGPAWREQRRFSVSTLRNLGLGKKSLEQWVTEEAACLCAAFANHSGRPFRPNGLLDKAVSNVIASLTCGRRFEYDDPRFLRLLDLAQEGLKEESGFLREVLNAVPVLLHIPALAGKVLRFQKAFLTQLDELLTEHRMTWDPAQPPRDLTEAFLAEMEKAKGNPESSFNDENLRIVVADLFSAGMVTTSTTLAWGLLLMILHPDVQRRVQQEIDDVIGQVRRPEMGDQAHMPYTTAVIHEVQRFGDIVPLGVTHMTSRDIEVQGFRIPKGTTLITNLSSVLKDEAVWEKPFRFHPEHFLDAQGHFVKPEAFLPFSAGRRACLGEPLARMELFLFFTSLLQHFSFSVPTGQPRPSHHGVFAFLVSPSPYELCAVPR
Chain of Cytochrome P450 2C9 (P11712 whole entry): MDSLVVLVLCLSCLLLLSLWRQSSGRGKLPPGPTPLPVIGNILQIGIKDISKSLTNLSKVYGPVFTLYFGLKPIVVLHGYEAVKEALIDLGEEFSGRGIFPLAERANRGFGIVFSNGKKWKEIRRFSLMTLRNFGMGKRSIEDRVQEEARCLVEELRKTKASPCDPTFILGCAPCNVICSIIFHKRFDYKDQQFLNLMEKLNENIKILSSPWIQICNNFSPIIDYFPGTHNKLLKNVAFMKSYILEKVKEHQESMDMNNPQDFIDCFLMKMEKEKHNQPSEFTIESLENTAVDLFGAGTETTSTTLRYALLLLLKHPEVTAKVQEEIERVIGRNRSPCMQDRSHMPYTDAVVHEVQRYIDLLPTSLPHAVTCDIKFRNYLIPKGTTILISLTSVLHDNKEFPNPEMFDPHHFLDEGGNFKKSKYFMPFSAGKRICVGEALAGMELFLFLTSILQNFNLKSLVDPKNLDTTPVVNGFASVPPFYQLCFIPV
Chain of Cytochrome P450 2C19 (P33261 whole entry): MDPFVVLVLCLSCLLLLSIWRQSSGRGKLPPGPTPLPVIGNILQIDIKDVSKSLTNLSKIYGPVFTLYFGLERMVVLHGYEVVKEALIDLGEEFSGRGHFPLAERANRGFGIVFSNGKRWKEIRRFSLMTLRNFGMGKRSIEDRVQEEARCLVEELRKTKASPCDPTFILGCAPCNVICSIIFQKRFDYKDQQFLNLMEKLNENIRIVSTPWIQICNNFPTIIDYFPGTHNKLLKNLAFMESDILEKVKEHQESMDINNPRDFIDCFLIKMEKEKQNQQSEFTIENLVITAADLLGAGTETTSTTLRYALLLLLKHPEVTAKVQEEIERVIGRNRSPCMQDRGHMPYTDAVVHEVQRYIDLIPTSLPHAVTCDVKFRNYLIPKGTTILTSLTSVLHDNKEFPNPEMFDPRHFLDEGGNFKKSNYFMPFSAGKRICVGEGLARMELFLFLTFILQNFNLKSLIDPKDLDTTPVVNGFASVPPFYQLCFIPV
Chain of Cytochrome P450 3A4 (P08684 whole entry): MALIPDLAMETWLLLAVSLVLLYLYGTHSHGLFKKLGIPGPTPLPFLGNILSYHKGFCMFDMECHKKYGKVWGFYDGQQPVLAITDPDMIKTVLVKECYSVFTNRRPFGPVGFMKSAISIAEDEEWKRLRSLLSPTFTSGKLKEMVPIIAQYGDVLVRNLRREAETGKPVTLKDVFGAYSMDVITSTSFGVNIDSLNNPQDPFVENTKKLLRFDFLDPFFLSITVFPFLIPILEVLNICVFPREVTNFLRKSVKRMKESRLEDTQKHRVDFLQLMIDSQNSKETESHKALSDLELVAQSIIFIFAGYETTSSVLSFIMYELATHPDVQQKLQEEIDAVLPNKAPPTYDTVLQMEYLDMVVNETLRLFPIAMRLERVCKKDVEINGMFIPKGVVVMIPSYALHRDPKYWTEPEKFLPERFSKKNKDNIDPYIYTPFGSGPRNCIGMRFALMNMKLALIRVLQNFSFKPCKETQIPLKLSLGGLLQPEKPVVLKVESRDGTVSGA

With FC(F)(F)COC[C@H]1[C@@H]2CNC[C@@]21c1ccc(Cl)c(Cl)c1 the Ki [1] was 631 nM, the Ki [2] was 347 nM and the Ki [3] was 56.2 nM. The clearance [4] was 42 mL/min/kg, the half-life [5] was 1.4 h and the Vd [6] was 3.2 L/kg. The bioavailability [7] was 41% and the Fu (Brain) was 0.6%.

With CCOC[C@H]1[C@@H]2CNC[C@@]21c1ccc(Cl)c(Cl)c1 the Selectivity ratio (Homo sapiens) was 50, the Activity (Rattus norvegicus [8]) was “Active” and the Activity (Rattus norvegicus [9]) was “Active”. The Activity (Rattus norvegicus [10]) was “Active”, the Activity (Rattus norvegicus [11]) was “Active” and the Activity (Mus musculus [12]) was “Dose-dependent effect”. For the same molecule, the Activity (Mus musculus [13]) was “inactive”, the Activity (Mus musculus [14]) was “Active” and the Activity (Mus musculus [15]) was “inactive”. The Activity (Mus musculus [16]) was “Active” and the Activity (Mus musculus [17]) was “Active”.

In the case of CN(C)CCCC1(c2ccc(F)cc2)OCc2cc(C#N)ccc21 (configuration not stated), the Activity (Mus musculus [18]) is reported as “Active”.

With COCC[C@H]1[C@]2(C)CNC[C@]12c1ccc(Cl)c(Cl)c1 (relative stereo) the Ki [1] was 50.1 nM, the Ki [2] was 1 nM and the Ki [3] was 0.251 nM. For the same molecule, the IC50 [19] was 1.58 nM, the IC50 [20] was 0.398 nM and the IC50 [21] was 15.8 nM.

COC[C@H]1[C@@H]2CNC[C@@]21c1ccc(Cl)c(Cl)c1 (relative stereo) gave a Ki [1] of 56.2 nM, a Ki [2] of 1.74 nM and a Ki [3] of 0.759 nM. For the same molecule, the Ki [22] was 0.741 nM, the Ki [23] was 4.57 nM and the Ki [24] was 85.1 nM. It also gave a Ki [25] of 1.78 nM, an IC50 (Cytochrome P450 1A2) of over 6000 nM and an IC50 (Cytochrome P450 2C9) of over 6000 nM. For the same molecule, the IC50 (Cytochrome P450 2C19) was over 6000 nM, the IC50 (Cytochrome P450 2D6) was over 6000 nM and the IC50 (Cytochrome P450 3A4) was over 6000 nM. It also gave a CL (Liver microsomes [26]) of under 0.5 mL/min/g, a CL (Liver microsomes [27]) of 3.8 mL/min/g and a clearance [4] of 16 mL/min/kg. The half-life [5] was 2.4 h, the Vd [6] was 2.9 L/kg and the bioavailability [7] was 94%. The Kp [28] was 4 and the fraction unbound [29] was 0.027.

Molecule Cc1csc(C[C@H]2[C@@H]3CNC[C@@]32c2ccc(Cl)c(Cl)c2)n1 (relative stereo) has a Ki [1] of 20 nM, a Ki [2] of 0.126 nM and a Ki [3] of 0.0794 nM. For the same molecule, the IC50 [19] was 1 nM, the IC50 [20] was 0.251 nM and the IC50 [21] was 20 nM.
